Results from ChEMBL document CHEMBL2086249, “Use of small-molecule crystal structures to address solubility in a novel series of G protein coupled receptor 119 agonists: optimization of a lead and in vivo evaluation” (J Med Chem, 2012).
Blank lines part the entries; values can stand above or below the compound they belong to.

Experiments:
physchem = details: pH 7.4
[1] = Intrinsic clearance in human liver microsomes; format: ADME, Microsome; details: read-out: CLH
[2] = AUC (0 to 12 hrs) in C57BL6 mouse at 5 mg/kg; format: ADME, organism-based; parameters: time < 12 hr, dose 5 mg/kg; details: plasma
[3] = Drug excretion in bile-duct cannulated Han Wistar rat bile; format: ADME; details: in vivo
[4] = Oral bioavailability in Han Wistar rat at 5 mg/kg; format: ADME, organism-based; details: in vivo
Outline: (§1)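 IV dose 2 mg/kg in 5% DMSO/95% (hydroxypropyl)-β-cyclodextrin; oral dose given as suspension in aqueous 0.1% pluronic F127, 5 mg/kg for mouse and rat, 13 mg/kg for dog. Dose volumes 5 mL/kg (mouse, rat) and 2 mL/kg (dog). Animals were C57BL6 mice, Han Wistar rats and beagle dogs.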

[5] = Cmax in C57BL6 mouse at 5 mg/kg; format: ADME, organism-based; parameters: dose 5 mg/kg; details: in vivo
[6] = Cmax in C57BL6 mouse at 30 mg/kg; format: ADME, organism-based; parameters: dose 30 mg/kg; details: in vivo
[7] = Intrinsic clearance in mouse hepatocytes assessed per million cells; format: ADME, cell-based, Hepatocyte; details: read-out: CLH
[8] = AUC (0 to 24 hrs) in Beagle dog at 10 mg/kg; format: ADME, organism-based, Canis lupus familiaris; parameters: time < 24 hr, dose 10 mg/kg; details: plasma
[9] = Hydrolytic stability of the compound at pH 1 to 10; format: physicochemical; details: buffer
[10] = Half life in Beagle dog at 13 mg/kg, po; format: ADME, organism-based, Canis lupus familiaris; parameters: dose 13 mg/kg, route oral; details: in vivo
Outline: (§2)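 Single-dose PK in C57BL6 mice, Han Wistar rats and beagle dogs. Intravenous 2 mg/kg in 5% DMSO/95% (hydroxypropyl)-β-cyclodextrin. Oral dosing as a suspension in aqueous 0.1% (w/v) pluronic F127, at 5 mg/kg for mouse and rat and 13 mg/kg for dog. Dose volume 5 mL/kg for rodents and 2 mL/kg for dog.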

[11] = Cmax in Han Wistar rat at 5 mg/kg; format: ADME, organism-based; parameters: dose 5 mg/kg; details: in vivo
[12] = Plasma clearance in C57BL6 mouse at 2 mg/kg, iv and 5 mg/kg, po; format: ADME, organism-based
Outline: as §1

[13] = Plasma clearance in Beagle dog at 2 mg/kg, iv and […] mg/kg, po; format: ADME, organism-based, Canis lupus familiaris
[14] = Volume of distribution at steady state in Han Wistar rat at 2 mg/kg, iv and 5 mg/kg, po; format: ADME, organism-based; details: in vivo, read-out: Vdss
Outline: as §1

[15] = Half life in C57BL6 mouse at 2 mg/kg, iv; format: ADME, organism-based; parameters: dose 2 mg/kg, route intravenous; details: in vivo
Outline: as §2

[16] = AUC (0 to 24 hrs) in Han Wistar rat at 5 mg/kg; format: ADME, organism-based; parameters: time < 24 hr, dose 5 mg/kg; details: plasma
[17] = AUC (0 to 6 hrs) in C57BL6 mouse at 30 mg/kg; format: ADME, organism-based; parameters: time < 6 hr, dose 30 mg/kg; details: plasma
[18] = Cmax in Beagle dog at 1 mg/kg; format: ADME, organism-based, Canis lupus familiaris; parameters: dose 1 mg/kg; details: in vivo
[19] = Half life in Han Wistar rat at 5 mg/kg, po; format: ADME, organism-based; parameters: dose 5 mg/kg, route oral; details: in vivo
Outline: as §2

[20] = AUC (0 to 24 hrs) in Han Wistar rat at 100 mg/kg; format: ADME, organism-based; parameters: time < 24 hr, dose 100 mg/kg; details: plasma
[21] = Apparent permeability across apical to basolateral side of human Caco2 cells at 10 uM; format: ADME, cell-based; details: Caco-2
[22] = AUC (0 to 24 hrs) in Beagle dog at 5 mg/kg; format: ADME, organism-based, Canis lupus familiaris; parameters: time < 24 hr, dose 5 mg/kg; details: plasma
[23] = Cmax in C57BL6 mouse at 100 mg/kg; format: ADME, organism-based; parameters: dose 100 mg/kg; details: in vivo
[24] = Half life in C57BL6 mouse at 5 mg/kg, po; format: ADME, organism-based; parameters: dose 5 mg/kg, route oral; details: in vivo
Outline: as §2

[25] = Intrinsic clearance in rat hepatocytes assessed per million cells; format: ADME, cell-based, Hepatocyte; details: read-out: CLH
[26] = Cmax in Beagle dog at 50 mg/kg; format: ADME, organism-based, Canis lupus familiaris; parameters: dose 50 mg/kg; details: in vivo
[27] = Volume of distribution at steady state in Beagle dog at 2 mg/kg, iv and 13 mg/kg, po; format: ADME, organism-based, Canis lupus familiaris; details: in vivo, read-out: Vdss
Outline: as §1

[28] = Volume of distribution at steady state in C57BL6 mouse at 2 mg/kg, iv and 5 mg/kg, po; format: ADME, organism-based; details: in vivo, read-out: Vdss
Outline: as §1

[29] = Half life in Han Wistar rat at 2 mg/kg, iv; format: ADME, organism-based; parameters: dose 2 mg/kg, route intravenous; details: in vivo
Outline: as §2

[30] = AUC (0 to 24 hrs) in Beagle dog at 50 mg/kg; format: ADME, organism-based, Canis lupus familiaris; parameters: time < 24 hr, dose 50 mg/kg; details: plasma
[31] = Drug excretion in bile-duct cannulated Han Wistar rat urine; format: ADME; details: in vivo
[32] = Intrinsic clearance in dog hepatocytes assessed per million cells; format: ADME, cell-based, Canis lupus familiaris, Hepatocyte; details: read-out: CLH
[33] = Cmax in Beagle dog at 5 mg/kg; format: ADME, organism-based, Canis lupus familiaris; parameters: dose 5 mg/kg; details: in vivo
[34] = Cmax in Beagle dog at 10 mg/kg; format: ADME, organism-based, Canis lupus familiaris; parameters: dose 10 mg/kg; details: in vivo
[35] = Plasma clearance in Han Wistar rat at 2 mg/kg, iv and 5 mg/kg, po; format: ADME, organism-based
Outline: as §1

[36] = AUC (0 to 12 hrs) in C57BL6 mouse at 100 mg/kg; format: ADME, organism-based; parameters: time < 12 hr, dose 100 mg/kg; details: plasma
[37] = Oral bioavailability in Beagle dog at 13 mg/kg; format: ADME, organism-based, Canis lupus familiaris; details: in vivo
Outline: as §2

[38] = Cmax in Han Wistar rat at 100 mg/kg; format: ADME, organism-based; parameters: dose 100 mg/kg; details: in vivo
[39] = Oral bioavailability in C57BL6 mouse at 5 mg/kg; format: ADME, organism-based; details: in vivo
Outline: as §1

[40] = Half life in Beagle dog at 2 mg/kg, iv; format: ADME, organism-based, Canis lupus familiaris; parameters: dose 2 mg/kg, route intravenous; details: in vivo
Outline: as §2

[41] = AUC (0 to 24 hrs) in Beagle dog at 1 mg/kg; format: ADME, organism-based, Canis lupus familiaris; parameters: time < 24 hr, dose 1 mg/kg; details: plasma

logD (physchem; octanol/water): 3.4
Compound: CC(C)(C)OC(=O)N1CCN(c2cnc(OCc3ccc(S(C)(=O)=O)cc3)cn2)CC1

logD (physchem; octanol/phosphate buffer): 3.1
Compound: C[C@@H]1CN(c2noc(C3CC3)n2)CCN1c1ncc(OCc2ccncc2C#N)cn1

logD (physchem; octanol/phosphate buffer): 3.5
Compound: C[C@@H]1CN(c2nc(C3CC3)no2)CCN1c1ncc(OCc2ccncc2C#N)cn1

logD (physchem; octanol/phosphate buffer): 3.7
Compound: C[C@@H]1CN(C(=O)OC(C)(C)C)CCN1c1ncc(OCc2ccc(S(C)(=O)=O)cc2F)cn1

logD (physchem; octanol/phosphate buffer): > 4.3
Compound: C[C@@H]1CN(C(=O)OC(C)(C)C)CCN1c1ncc(OCc2ccc(-n3cnnn3)cc2)cn1

logD (physchem; octanol/phosphate buffer): 3
Compound: C[C@@H]1CN(C(=O)OCC(F)(F)F)CCN1c1ncc(OCc2ccncc2C#N)cn1

logD (physchem; octanol/water): 3.1
Compound: C[C@@H]1CN(c2nc(C(F)(F)F)no2)CCN1c1ncc(OCc2ccncc2C#N)cn1

microsomal CLint [1]: 259 µL/min/mg
logD (physchem; octanol/phosphate buffer): 4.2
Compound: CC(C)(C)OC(=O)N1CCN(c2ncc(-c3ccc(OCC#N)cc3)cn2)CC1

microsomal CLint [1]: 47 µL/min/mg
logD (physchem; octanol/phosphate buffer): 3.2
Compound: CC(C)(C)OC(=O)N1CCN(c2ncc(OCc3ccc(S(C)(=O)=O)cc3)cn2)CC1

logD (physchem; octanol/phosphate buffer): 3.4
Compound: CC(C)(C)OC(=O)N1CCN(c2ncc(OCc3ccncc3)cn2)CC1

logD (physchem; octanol/phosphate buffer): 3.2
Compound: CC(C)(C)OC(=O)N1CCN(c2ccc(OCc3ccc(S(C)(=O)=O)cc3)cn2)CC1

logD (physchem; octanol/phosphate buffer): > 3.6
Compound: C[C@@H]1CN(C(=O)OC(C)(C)C)CCN1c1ncc(OCc2ccc(C#N)cc2)cn1

logD (physchem; octanol/phosphate buffer): > 3.6
Compound: C[C@H]1CN(c2ncc(OCc3ccc(S(C)(=O)=O)cc3)cn2)CCN1C(=O)OC(C)(C)C

logD (physchem; octanol/phosphate buffer): 2.9
Compound: CC(C)(C)OC(=O)N1CCN(c2ncc(OCc3ccc(S(C)(=O)=O)cc3)nn2)CC1

logD (physchem; octanol/phosphate buffer): > 3.7
Compound: C[C@@H]1CN(c2ncc(OCc3ccc(S(C)(=O)=O)cc3)cn2)[C@@H](C)CN1C(=O)OC(C)(C)C

logD (physchem; octanol/phosphate buffer): > 3.6
Compound: C[C@@H]1CN(C(=O)OC(C)(C)C)C[C@H](C)N1c1ncc(OCc2ccc(S(C)(=O)=O)cc2)cn1

AUC(0-t) at 12 h [2]: 0.7 µM·h
Drug excretion [3]: Active
bioavailability [4]: 29%
Cmax [5]: 400 nM
Cmax [6]: 3500 nM
hepatocyte CLint [7]: 67 µL/min/1e6 cells
AUC(0-t) at 24 h [8]: 11 µM·h
Stability [9]: Stable
half-life [10]: 5 h
Cmax [11]: 700 nM
clearance [12]: 49 mL/min/kg
clearance [13]: 3.6 mL/min/kg
Vd [14]: 5.1 L/kg
half-life [15]: 1 h
AUC(0-t) at 24 h [16]: 2.7 µM·h
AUC(0-t) at 6 h [17]: 6.4 µM·h
Cmax [18]: 600 nM
half-life [19]: 6 h
AUC(0-t) at 24 h [20]: 97 µM·h
Papp A→B at 10 µM [21]: 85 ×10⁻⁶ cm/s
AUC(0-t) at 24 h [22]: 14 µM·h
Cmax [23]: 14000 nM
half-life [24]: 1 h
hepatocyte CLint [25]: 29 µL/min/1e6 cells
Cmax [26]: 10000 nM
Vd [27]: 4.1 L/kg
Vd [28]: 2.4 L/kg
half-life [29]: 3 h
AUC(0-t) at 24 h [30]: 119 µM·h
Drug excretion [31]: Active
hepatocyte CLint [32]: 5.6 µL/min/1e6 cells
Cmax [33]: 2500 nM
Cmax [34]: 1300 nM
clearance [35]: 28 mL/min/kg
AUC(0-t) at 12 h [36]: 42 µM·h
bioavailability [37]: 24%
Cmax [38]: 6300 nM
logD (physchem; octanol/phosphate buffer): 3.3
bioavailability [39]: 22%
half-life [40]: 11 h
AUC(0-t) at 24 h [41]: 4 µM·h
Compound: CC(C)c1nc(N2CCN(c3ncc(OCc4ccncc4C#N)cn3)[C@H](C)C2)no1

logD (physchem; octanol/phosphate buffer): 3.5
Compound: C[C@H]1CN(C(=O)OC(C)(C)C)CCN1c1ncc(OCc2ccc(S(C)(=O)=O)cc2)cn1

logD (physchem; octanol/phosphate buffer): 3.4
Compound: C[C@@H]1CN(c2ncc(F)cn2)CCN1c1ncc(OCc2ccncc2C#N)cn1
